Reference: ChEMBL document CHEMBL1287726, “Bisaryldiketene derivatives: A new class of selective ligands for c-myc G-quadruplex DNA” (Bioorg Med Chem, 2010)
Several values for one entry are separate records, joined by “and”; a condition that tells them apart may be missing. Equal values may be shown once. Activity calls are given as the source filed them. The rule behind the calls is not given here.

Columns and labels:
[1] = test system: Nucleic Acid; experiment: Binding affinity to F-c-kit1-T G-quadruplex DNA assessed as change in melting temperature at 1 uM by FRET assay (reference value: 54 degC); assay type: nucleic-acid assay
Outline: (§1)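 FRET melting of dual FAM/TAMRA-labelled oligonucleotide (0.2 μM), pre-annealed in K+ buffer (90 °C 5 min, slow cooling, 4 °C overnight), in 10 mM Tris-HCl pH 7.4, 60 mM KCl with ligand at 1 μM. Equilibrated 25 °C 5 min, then heated 1 °C/min to 95 °C; excitation 492 nm, emission 516 nm. ΔTm = Tm(DNA+ligand) − Tm(DNA).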

[2] = test system: Nucleic Acid; experiment: Binding affinity to F22T G-quadruplex DNA assessed as decrease in melting temperature at 1 uM by FRET assay in presence of duplex DNA competitor ds26; assay type: nucleic-acid assay
Outline: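 Competitive FRET melting: 0.2 μM F22T premixed with excess duplex ds26 (3 μM or 10 μM), ligand at 1 μM, in 10 mM Tris-HCl pH 7.4, 60 mM KCl. Heated 1 °C/min from 25 °C to 95 °C; ex 492/em 516 nm; ΔTm determined.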

[3] = test system: human telomeric G-quadruplex DNA F21T (human); experiment: Binding affinity to F21T G-quadruplex DNA assessed as change in melting temperature at 1 uM by FRET assay (reference value: 60 degC)
[4] = test system: c-myc G-quadruplex DNA F22T (human); experiment: Binding affinity to human F22T G-quadruplex DNA assessed as change in melting temperature at 1 uM by FRET assay (reference value: 78 degC)
[5] = target: Nucleic Acid; experiment: Binding affinity to single-strand Pu27 oligonucleotide assessed as formation of G-quadruplex complex after 3 mins by PCR stop assay; assay type: nucleic-acid assay
Outline: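 PCR stop assay: Pu27 with complementary Pu27rev (10 pmol each), 0.16 mM dNTP, 2.5 U Taq polymerase and ligand in 1× PCR buffer. Cycling 94 °C 3 min, then 35 cycles of 94 °C/58 °C/72 °C, 30 s each. Double-stranded product detected by electrophoresis; IC50 is the concentration inhibiting amplification by 50%.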

[6] = test system: Nucleic Acid; experiment: Binding affinity to F-c-kit2-T G-quadruplex DNA assessed as change in melting temperature at 1 uM by FRET assay (reference value: 75 degC); assay type: nucleic-acid assay; outline: as §1
[7] = test system: Nucleic Acid; experiment: Binding affinity to F10T hairpin duplex DNA assessed as change in melting temperature at 1 uM by FRET assay (reference value: 64 degC)
[8] = test system: Nucleic Acid; experiment: Binding affinity to F22T G-quadruplex DNA assessed as change in melting temperature at 1 uM by FRET assay in presence of G-quadruplex DNA competitor c-kit2; assay type: nucleic-acid assay
Outline: (§2)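 Competitive FRET melting: 0.2 μM F22T with ligand at 1 μM, without or with 3 μM or 10 μM unlabelled G-quadruplex competitor (c-kit1, c-kit2 or HTG21), in 10 mM Tris-HCl pH 7.4, 60 mM KCl. Heated 1 °C/min from 25 °C to 95 °C; ex 492/em 516 nm; ΔTm determined.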

[9] = test system: Nucleic Acid; experiment: Selectivity ratio, K for F22T G-quadruplex DNA to K for human F21T G-quadruplex DNA; assay type: nucleic-acid assay
[10] = test system: Nucleic Acid; experiment: Binding affinity to Pu27 G-quadruplex DNA assessed as change in melting temperature by isothermal titration calorimetry; assay type: nucleic-acid assay
Outline: (§3)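 ITC at 25 °C: preannealed G-quadruplex (5 μM) in cell, ligand (400 μM) in syringe, both in 10 mM Tris-HCl pH 7.4, 150 mM KCl, degassed. Thirty 10 μL injections at 4 min intervals. Heats of ligand dilution into buffer subtracted before fitting the integrated thermograms for K, ΔH, ΔS.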

[11] = test system: Nucleic Acid; experiment: Binding affinity to HTG21 G-quadruplex DNA assessed as change in melting temperature by isothermal titration calorimetry; assay type: nucleic-acid assay; outline: as §3
[12] = test system: Nucleic Acid; experiment: Binding affinity to F22T G-quadruplex DNA assessed as decrease in melting temperature at 1 uM by FRET assay in presence of G-quadruplex DNA competitor HTG21; assay type: nucleic-acid assay; outline: as §2
[13] = test system: Nucleic Acid; experiment: Selectivity ratio, K for F22T G-quadruplex DNA to K for c-kit1 G-quadruplex DNA; assay type: nucleic-acid assay
[14] = test system: Nucleic Acid; experiment: Binding affinity to F22T G-quadruplex DNA assessed as change in melting temperature at 1 uM by FRET assay in presence of G-quadruplex DNA competitor c-kit1; assay type: nucleic-acid assay; outline: as §2
[15] = test system: Nucleic Acid; experiment: Binding affinity to c-kit2 G-quadruplex DNA assessed as change in melting temperature by isothermal titration calorimetry; assay type: nucleic-acid assay; outline: as §3
[16] = test system: Nucleic Acid; experiment: Selectivity ratio, K for F22T G-quadruplex DNA to K for c-kit2 G-quadruplex DNA; assay type: nucleic-acid assay
[17] = test system: Nucleic Acid; experiment: Binding affinity to c-kit1 G-quadruplex DNA assessed as change in melting temperature by isothermal titration calorimetry; assay type: nucleic-acid assay; outline: as §3

Question: Which results are given for `O=C(/C=C/c1ccc2ncccc2c1)/C=C/c1ccc2ncccc2c1`?
Answer: ΔTm [1]: 10 °C; Activity [2]: inactive; ΔTm [3]: 3 °C; ΔTm [4]: 2 °C; IC50 [5]: > 20 µM; ΔTm [6]: 5 °C; ΔTm [7]: 0 °C

Question: Which ΔTm [1] does the source give for `CN1C/C(=C\c2ccc3ncccc3c2)C(=O)/C(=C/c2ccc3ncccc3c2)C1` here?
Answer: 1 °C

Question: What about the Activity [2] of the same molecule?
Answer: inactive

Question: What about the ΔTm [3] of the same molecule?
Answer: 4 °C

Question: And the ΔTm [4]?
Answer: 1 °C

Question: And the IC50 [5]?
Answer: > 20 µM

Question: What about the ΔTm [6] of the same molecule?
Answer: 1 °C

Question: What about the ΔTm [7] of the same molecule?
Answer: 0 °C

Question: How did the ΔTm [1] turn out when `C[n+]1cccc2cc(/C=C3\C[N+](C)(C)C/C(=C\c4ccc5c(ccc[n+]5C)c4)C3=O)ccc21` was run?
Answer: 14 °C

Question: And the Activity [2]?
Answer: inactive

Question: And the ΔTm [3]?
Answer: 7 °C

Question: What about the ΔTm [4] of the same molecule?
Answer: 7 °C

Question: What about the IC50 [5] of the same molecule?
Answer: 12.6 µM

Question: And the ΔTm [6]?
Answer: 6 °C

Question: And the ΔTm [7]?
Answer: 0 °C

Question: `O=C1/C(=C/c2ccc3ncccc3c2)CC/C1=C\c1ccc2ncccc2c1` was tested. Which ΔTm [1] did it give?
Answer: 1 °C

Question: And the Activity [2]?
Answer: inactive

Question: And the ΔTm [3]?
Answer: 0 °C

Question: And the ΔTm [4]?
Answer: 2 °C

Question: And the IC50 [5]?
Answer: > 20 µM

Question: What about the ΔTm [6] of the same molecule?
Answer: 0 °C

Question: What about the ΔTm [7] of the same molecule?
Answer: 0 °C

Question: For `C[n+]1cccc2cc(/C=C3/CCC/C(=C/c4ccc5c(ccc[n+]5C)c4)C3=O)ccc21`, which ΔTm [1] is on record?
Answer: 17 °C

Question: And the Activity [2]?
Answer: inactive

Question: And the ΔTm [3]?
Answer: 10 °C

Question: And the ΔTm [4]?
Answer: 9 °C

Question: And the IC50 [5]?
Answer: 1.1 µM

Question: And the ΔTm [6]?
Answer: 12 °C

Question: And the ΔTm [7]?
Answer: 0 °C

Question: Which results are given for `C[n+]1cccc2cc(/C=C/C(=O)/C=C/c3ccc4c(ccc[n+]4C)c3)ccc21`?
Answer: ΔTm [1]: 24 °C; Activity [2]: inactive; ΔTm [3]: 17 °C; ΔTm [4]: 13 °C; IC50 [5]: 0.7 µM; ΔTm [6]: 17 °C; ΔTm [7]: 0 °C

Question: `O=C1/C(=C\c2ccc3ncccc3c2)CCC/C1=C/c1ccc2ncccc2c1` was tested. Which ΔTm [1] did it give?
Answer: 1 °C

Question: What about the Activity [2] of the same molecule?
Answer: inactive

Question: What about the ΔTm [3] of the same molecule?
Answer: 0 °C

Question: What about the ΔTm [4] of the same molecule?
Answer: 2 °C

Question: And the IC50 [5]?
Answer: > 20 µM

Question: And the ΔTm [6]?
Answer: 0 °C

Question: What about the ΔTm [7] of the same molecule?
Answer: 0 °C

Question: Which results are given for `C[n+]1cccc2cc(/C=C3\CC/C(=C\c4ccc5c(ccc[n+]5C)c4)C3=O)ccc21`?
Answer: Activity [8]: 40%; ΔTm [1]: 29 °C; Selectivity ratio [9]: 200; Activity [2]: inactive; ΔTm [3]: 23 °C; ΔTm [4]: 17 °C; K [10]: 8.05 ×10⁶ /M and 4.42 ×10⁴ /M; IC50 [5]: 0.9 µM; K [11]: 3.61 ×10⁴ /M; Activity [12]: Active; ΔTm [6]: 20 °C; Selectivity ratio [13]: 25; Activity [14]: 40%; K [15]: 1.27 ×10⁵ /M; Selectivity ratio [16]: 25; K [17]: 3.08 ×10⁵ /M; ΔTm [7]: 1 °C
